We go through twelve compounds from ChEMBL document CHEMBL2021813, “Semisynthetic neoclerodanes as kappa opioid receptor probes” (Bioorg Med Chem, 2012).

What all share (assay type): cell-based
The target of assay [1] is T1, Mu-type opioid receptor (Homo sapiens, UniProt P35372). Nature of the assay: Displacement of [3H]DAMGO from human recombinant mu opioid receptor expressed in CHO cells at 1 uM after 2 hrs by liquid scintillation counting. The essentials: (§1)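 Radioligand (~2 nM) competition on human opioid receptor CHO membranes in Tris-HCl pH 7.4, 2 hr at 25 °C, with GF/B filtration and scintillation counting. Results are percent of control produced by a single test drug concentration, 1 μM or 10 μM as the line states. Nonspecific binding was set by 20 μM levallorphan (DADLE, DAMGO) or 1 μM (−)-U69,593 (U69,593).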

The target of assay [2] is T1, Mu-type opioid receptor. Nature of the assay: Displacement of [3H]DAMGO from human recombinant mu opioid receptor expressed in CHO cells after 2 hrs by liquid scintillation counting. Summed up: (§2)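 Membranes from CHO cells stably transfected with human DOP, MOP or KOP receptor, in 50 mM Tris-HCl pH 7.4 with a protease inhibitor cocktail. The ~2 nM [3H]radioligand was displaced by 10 drug concentrations, in triplicate, for 2 hr at 25 °C, then filtered over GF/B. Nonspecific binding was set by 20 μM levallorphan (DADLE, DAMGO) or 1 μM (−)-U69,593 (U69,593). Ki (±SD) came from full curves, n=3.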

The target of assay [3] is T2, Delta-type opioid receptor (Homo sapiens, UniProt P41143). The experiment in a line: Displacement of [3H]DADLE from human recombinant delta opioid receptor expressed in CHO cells after 2 hrs by liquid scintillation counting. The essentials:
as §2

The target of assay [4] is T2, Delta-type opioid receptor. The experiment in a line: Displacement of [3H]DADLE from human recombinant delta opioid receptor expressed in CHO cells at 10 uM after 2 hrs by liquid scintillation counting. The essentials: as §1
In assay [5] the target is Kappa-type opioid receptor (Homo sapiens, UniProt P41145). The experiment in a line: Displacement of [3H]U69593 from human recombinant kappa opioid receptor expressed in CHO cells after 2 hrs by liquid scintillation counting. Summed up: as §2
For assay [6], the target named is T1, Mu-type opioid receptor. Nature of the assay: Displacement of [3H]DAMGO from human recombinant mu opioid receptor expressed in CHO cells at 10 uM after 2 hrs by liquid scintillation counting. Summed up: as §1
For assay [7], the target named is T2, Delta-type opioid receptor. Nature of the assay: Displacement of [3H]DADLE from human recombinant delta opioid receptor expressed in CHO cells at 1 uM after 2 hrs by liquid scintillation counting. The essentials:
as §1

Where only a bound is given, the exact number is not on record here.

T2 sequence (P41143 whole entry): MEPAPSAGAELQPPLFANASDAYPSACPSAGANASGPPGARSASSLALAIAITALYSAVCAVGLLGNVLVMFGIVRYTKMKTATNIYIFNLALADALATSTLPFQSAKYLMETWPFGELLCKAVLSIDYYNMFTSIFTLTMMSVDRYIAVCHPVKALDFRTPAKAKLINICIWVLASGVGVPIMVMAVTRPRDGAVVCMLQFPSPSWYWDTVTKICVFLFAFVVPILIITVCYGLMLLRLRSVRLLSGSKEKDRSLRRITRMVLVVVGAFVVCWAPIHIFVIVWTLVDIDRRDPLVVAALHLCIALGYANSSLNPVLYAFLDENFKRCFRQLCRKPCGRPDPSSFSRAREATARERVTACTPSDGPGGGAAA
Kappa-type opioid receptor, sequence (P41145 whole entry): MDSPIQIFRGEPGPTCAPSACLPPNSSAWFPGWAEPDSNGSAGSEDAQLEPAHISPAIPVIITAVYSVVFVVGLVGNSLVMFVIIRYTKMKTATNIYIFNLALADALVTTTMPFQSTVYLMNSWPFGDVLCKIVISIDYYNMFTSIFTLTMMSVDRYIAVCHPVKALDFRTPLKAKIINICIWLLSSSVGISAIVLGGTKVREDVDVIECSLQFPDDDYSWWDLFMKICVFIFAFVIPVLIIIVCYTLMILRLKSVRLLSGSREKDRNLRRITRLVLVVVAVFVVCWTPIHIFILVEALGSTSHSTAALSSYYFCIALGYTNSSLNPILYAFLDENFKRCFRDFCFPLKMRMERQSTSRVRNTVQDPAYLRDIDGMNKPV
T1 sequence (P35372 whole entry): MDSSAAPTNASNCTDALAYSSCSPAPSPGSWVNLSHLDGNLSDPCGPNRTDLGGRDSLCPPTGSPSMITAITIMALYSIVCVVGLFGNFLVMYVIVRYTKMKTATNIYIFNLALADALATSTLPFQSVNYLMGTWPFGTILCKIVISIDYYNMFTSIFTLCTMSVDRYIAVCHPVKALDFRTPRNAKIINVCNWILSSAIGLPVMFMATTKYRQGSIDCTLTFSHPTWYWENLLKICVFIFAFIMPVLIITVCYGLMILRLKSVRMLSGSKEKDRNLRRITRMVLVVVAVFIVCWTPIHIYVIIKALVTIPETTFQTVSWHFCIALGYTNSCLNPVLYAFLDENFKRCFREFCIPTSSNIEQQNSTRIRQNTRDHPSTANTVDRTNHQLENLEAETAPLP

With `COC(=O)[C@@H]1C[C@H](OC(C)=O)C(=O)[C@H]2[C@@]1(C)CC[C@H]1C(=O)O[C@H](C(=O)c3cccc(O)c3)C[C@]21C`, the Activity came out at 55% on Mu-type opioid receptor [1] and 80% in assay [4]. The Ki at Mu-type opioid receptor [2] was greater than 1 µM; in assay [3], greater than 10 µM; in assay [5] it was 0.11 µM.

Take `COC(=O)[C@@H]1C[C@H](OC(C)=O)C(=O)[C@H]2[C@@]1(C)CC[C@H]1C(=O)O[C@H](C(=O)c3ccoc3)C[C@]21C`: the values for the Ki (on Mu-type opioid receptor [2]; in assay [3]; in assay [5]) were greater than 10 µM, greater than 10 µM and 0.15 µM, respectively. Moreover, the Activity stood at 95% in assay [4] and 66% on Mu-type opioid receptor [6].

Turning to `COC(=O)[C@@H]1C[C@H](OC(C)=O)C(=O)[C@H]2[C@@]1(C)CC[C@H]1C(=O)O[C@H](/C=C/c3ccoc3)C[C@]21C`, the Ki on Mu-type opioid receptor [2] is greater than 10 µM; in assay [3], greater than 10 µM; in assay [5], 1.12 µM. Besides, the Activity in assay [4] is 66%; on Mu-type opioid receptor [6] it was 78%.

In the case of `COC(=O)[C@@H]1C[C@H](OC(C)=O)C(=O)[C@H]2[C@@]1(C)CC[C@H]1C(=O)O[C@H](C(=O)c3ccc(OC)cc3)C[C@]21C`, the Ki (at Mu-type opioid receptor [2]; in assay [3]; in assay [5]) was greater than 10 µM each time. Besides, the values for the Activity (in assay [7]; at Mu-type opioid receptor [6]) were 81% and 74%, respectively.

In the case of `COC(=O)[C@@H]1C[C@H](OC(C)=O)C(=O)[C@H]2[C@@]1(C)CC[C@H]1C(=O)O[C@H](C(=O)c3cccc(OC(F)(F)F)c3)C[C@]21C`, the results for the Ki (at Mu-type opioid receptor [2]; in assay [3]; in assay [5]) were 4.8 µM, greater than 1 µM and greater than 10 µM, respectively. For the same compound, in assay [7], the Activity was determined as 37%.

Consider `COC(=O)[C@@H]1C[C@H](OC(C)=O)C(=O)[C@H]2[C@@]1(C)CC[C@H]1C(=O)O[C@H](C(=O)c3ccccc3OC)C[C@]21C`, for which the Ki at Mu-type opioid receptor [2] was greater than 10 µM; in assay [3], greater than 10 µM; in assay [5], 1.07 µM. Moreover, the values for the Activity (in assay [7]; on Mu-type opioid receptor [6]) were 87% and 53%, respectively.

As for `COC(=O)[C@@H]1C[C@H](OC(C)=O)C(=O)[C@H]2[C@@]1(C)CC[C@H]1C(=O)O[C@H](C(=O)c3ccccc3O)C[C@]21C`, the Ki at Mu-type opioid receptor [2] is 3.6 µM; in assay [3] it was greater than 10 µM; in assay [5] it was 0.5 µM. In assay [4], the Activity worked out at 94%.

Take `COC(=O)[C@@H]1C[C@H](OC(C)=O)C(=O)[C@H]2[C@@]1(C)CC[C@H]1C(=O)O[C@H](C(=O)c3cccc(OC)c3)C[C@]21C`: the values for the Ki (on Mu-type opioid receptor [2]; in assay [3]; in assay [5]) were 3.09 µM, greater than 10 µM and 0.29 µM, respectively. For the same compound, in assay [7], the Activity was determined as 77%.

`COC(=O)[C@@H]1C[C@H](OC(C)=O)C(=O)[C@H]2[C@@]1(C)CC[C@H]1C(=O)O[C@H](C(=O)c3cc4ccccc4s3)C[C@]21C`: the Ki on Mu-type opioid receptor [2] is greater than 10 µM; in assay [3], greater than 10 µM; in assay [5] it was 9.21 µM. Moreover, the Activity in assay [4] is 95%; at Mu-type opioid receptor [6] it was 58%.

For the compound `COC(=O)[C@@H]1C[C@H](OC(C)=O)C(=O)[C@H]2[C@@]1(C)CC[C@H]1C(=O)O[C@H](C(=O)c3cccc(C(F)(F)F)c3)C[C@]21C`, the Ki on Mu-type opioid receptor [2] was 3.4 µM; in assay [3] it was greater than 1 µM; in assay [5] it was 2.26 µM. Moreover, the Activity in assay [7] amounted to 46%.

For the compound `C/C=C\C(=O)[C@@H]1C[C@]2(C)[C@H]3C(=O)[C@@H](OC(C)=O)C[C@@H](C(=O)OC)[C@]3(C)CC[C@H]2C(=O)O1`, the inhibition constant (Ki) on Mu-type opioid receptor [2] was greater than 1.7 µM; in assay [3], greater than 5 µM; in assay [5], 0.32 µM.

In the case of `COC(=O)[C@@H]1C[C@H](OC(C)=O)C(=O)[C@H]2[C@@]1(C)CC[C@H]1C(=O)O[C@H](C(=O)c3ccc(O)cc3)C[C@]21C`, the Ki on Mu-type opioid receptor [2] is greater than 10 µM; in assay [3] it was greater than 10 µM; in assay [5], 8.47 µM. In addition, the results for the Activity (in assay [4]; on Mu-type opioid receptor [6]) were 100% and 93%, respectively.
